# Measurements from ChEMBL document CHEMBL1124373, “Specific inhibition of benzodiazepine receptor binding by some N-(indol-3-ylglyoxylyl)amino acid derivatives: stereoselective interactions” (J Med Chem, 1989).
# pIC50: −log10 of the molar value.
# Key:
# [1] = biological target: T1, GABA-A receptor; anion channel (Bos taurus) (UniProt P10063+P08220+P20237+P08219+P10064+P22300); test: Relative binding to GABA-A benzodiazepine receptor in the presence and absence of GABA (GABA shift); format: protein-complex assay
# Summary of the method: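 Exhaustively washed bovine cortical membranes were used. Binding inhibition used 0.9 nM [3H]flunitrazepam at 0 °C for 90 min in 50 mM Tris-HCl pH 7.4. IC50 was determined by log-probit analysis without and with 10 µM GABA. Ratio = IC50 without GABA / IC50 with GABA.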
# [2] = biological target: GABA-A receptor; anion channel; test: Inhibitory concentration against [3H]flunitrazepam binding to benzodiazepine receptor from bovine cerebral cortex; format: tissue-based
# Summary of the method: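 Membranes from bovine cerebral cortex were homogenized in 0.32 M sucrose with protease inhibitors, osmotically shocked, and suspended in 50 mM Tris-HCl pH 7.4. Membrane (0.5 mg protein) was incubated with 0.9 nM [3H]flunitrazepam at 0 °C for 90 min, then filtered and counted. Nonspecific binding was defined with 10 µM diazepam. IC50 came from log-probit analysis of six to eight concentrations in triplicate; values are means ± SEM of four determinations.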
# Mus musculus [3] = test: Antagonism of Diazepam anticonvulsant effect in mice treated with 60 mg/kg PTZ; format: functional
# Mus musculus [4] = test: Dose required to induce convulsions in mice treated with subcutaneous PTZ (40 mg/kg); format: functional; conditions: sc
# Summary of the method: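 Groups of 10 mice received graded ip doses (0.1 mL) suspended in 1% carboxymethylcellulose, or vehicle alone. A subconvulsant PTZ dose of 40 mg/kg followed 30 min later. ED50 is the dose inducing convulsions in 50% of mice.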
# [5] = biological target: T1, GABA-A receptor; anion channel (Bos taurus); test: Percentage inhibition of [3H]flunitrazepam binding to benzodiazepine receptor from bovine cerebral cortex at a concentration of 250 uM; format: tissue-based
Structure (SMILES),pIC50 [2],other results
CCOC(=O)[C@H](C)NC(=O)C(=O)c1c[nH]c2ccc(Cl)cc12,6.82,Ratio [1]: 0.9
CCOC(=O)C(C)NC(=O)C(=O)c1c[nH]c2ccccc12 (configuration not stated),4.89,–
CCOC(=O)[C@H](Cc1ccccc1)NC(=O)C(=O)c1c[nH]c2ccc(Cl)cc12,4.52,–
C[C@@H](NC(=O)C(=O)c1c[nH]c2ccc(Br)cc12)C(=O)O,4.10,–
CCOC(=O)[C@H](C)NC(=O)C(=O)c1c[nH]c2ccccc12,5.12,–
CCOC(=O)[C@H](Cc1ccccc1)NC(=O)C(=O)c1c[nH]c2ccc([N+](=O)[O-])cc12,7.00,–
CCOC(=O)[C@@H](C)NC(=O)C(=O)c1c[nH]c2ccc(Cl)cc12,4.60,Ratio [1]: 0.92
CCOC(=O)[C@@H](Cc1ccccc1)NC(=O)C(=O)c1c[nH]c2ccc(Br)cc12,3.66,–
CCOC(=O)C(Cc1ccccc1)NC(=O)C(=O)c1c[nH]c2ccc(Br)cc12 (configuration not stated),3.74,–
C[C@H](NC(=O)C(=O)c1c[nH]c2ccc([N+](=O)[O-])cc12)C(=O)O,5.52,–
CCOC(=O)[C@@H](Cc1ccccc1)NC(=O)C(=O)c1c[nH]c2ccc(Cl)cc12,4.35,–
CCOC(=O)[C@H](C)NC(=O)C(=O)c1c[nH]c2ccc(Br)cc12,6.74,ED50 (Mus musculus [3]): 50 mg/kg; ED50 (Mus musculus [4]): 40 mg/kg; Ratio [1]: 0.78
CCOC(=O)[C@@H](C)NC(=O)C(=O)c1c[nH]c2ccc(Br)cc12,4.28,Ratio [1]: 0.85
COc1ccc2[nH]cc(C(=O)C(=O)N[C@@H](Cc3ccccc3)C(=O)O)c2c1,–,inhibition [5]: 50%
C[C@H](NC(=O)C(=O)c1c[nH]c2ccc(Cl)cc12)C(=O)O,5.30,–
O=C(N[C@H](Cc1ccccc1)C(=O)O)C(=O)c1c[nH]c2ccc(Br)cc12,3.61,inhibition [5]: 51%
O=C(N[C@@H](Cc1ccccc1)C(=O)O)C(=O)c1c[nH]c2ccccc12,–,inhibition [5]: 47%
O=C(NC(Cc1ccccc1)C(=O)O)C(=O)c1c[nH]c2ccc(Br)cc12 (configuration not stated),3.80,–
CCOC(=O)[C@@H](C)NC(=O)C(=O)c1c[nH]c2ccc(OC)cc12,3.96,–
C[C@@H](NC(=O)C(=O)c1c[nH]c2ccc([N+](=O)[O-])cc12)C(=O)O,4.72,–
O=C(N[C@H](Cc1ccccc1)C(=O)O)C(=O)c1c[nH]c2ccc([N+](=O)[O-])cc12,4.68,–
C[C@H](NC(=O)C(=O)c1c[nH]c2ccc(Br)cc12)C(=O)O,5.15,–
CCOC(=O)[C@@H](Cc1ccccc1)NC(=O)C(=O)c1c[nH]c2ccc([N+](=O)[O-])cc12,5.55,–

Structure (SMILES),pIC50 [2],other results
CCOC(=O)[C@@H](Cc1ccccc1)NC(=O)C(=O)c1c[nH]c2ccc(OC)cc12,–,inhibition [5]: 30%
CCOC(=O)[C@@H](C)NC(=O)C(=O)c1c[nH]c2ccc([N+](=O)[O-])cc12,5.52,Ratio [1]: 0.79
O=C(N[C@@H](Cc1ccccc1)C(=O)O)C(=O)c1c[nH]c2ccc(Br)cc12,4.22,–
O=C(N[C@H](Cc1ccccc1)C(=O)O)C(=O)c1c[nH]c2ccccc12,–,inhibition [5]: 32%
CCOC(=O)[C@@H](Cc1ccccc1)NC(=O)C(=O)c1c[nH]c2ccccc12,–,inhibition [5]: 55%
CCOC(=O)[C@H](C)NC(=O)C(=O)c1c[nH]c2ccc([N+](=O)[O-])cc12,7.15,ED50 (Mus musculus [3]): 100 mg/kg; ED50 (Mus musculus [4]): 150 mg/kg; Ratio [1]: 0.67
COc1ccc2[nH]cc(C(=O)C(=O)N[C@H](Cc3ccccc3)C(=O)O)c2c1,–,inhibition [5]: 18%
C[C@@H](NC(=O)C(=O)c1c[nH]c2ccc(Cl)cc12)C(=O)O,4.34,–
C[C@@H](NC(=O)C(=O)c1c[nH]c2ccccc12)C(=O)O,3.52,inhibition [5]: 32%
O=C(N[C@H](Cc1ccccc1)C(=O)O)C(=O)c1c[nH]c2ccc(Cl)cc12,4.32,–
CCOC(=O)[C@H](C)NC(=O)C(=O)c1c[nH]c2ccc(OC)cc12,6.05,–
O=C(N[C@@H](Cc1ccccc1)C(=O)O)C(=O)c1c[nH]c2ccc([N+](=O)[O-])cc12,5.40,–
CCOC(=O)[C@@H](C)NC(=O)C(=O)c1c[nH]c2ccccc12,4.77,–
C[C@H](NC(=O)C(=O)c1c[nH]c2ccccc12)C(=O)O,4.32,–
COc1ccc2[nH]cc(C(=O)C(=O)N[C@H](C)C(=O)O)c2c1,3.77,–
O=C(N[C@@H](Cc1ccccc1)C(=O)O)C(=O)c1c[nH]c2ccc(Cl)cc12,4.92,–
CCOC(=O)[C@H](Cc1ccccc1)NC(=O)C(=O)c1c[nH]c2ccc(Br)cc12,4.26,–
CC(NC(=O)C(=O)c1c[nH]c2ccccc12)C(=O)O (configuration not stated),3.98,–
CCOC(=O)[C@H](Cc1ccccc1)NC(=O)C(=O)c1c[nH]c2ccccc12,–,inhibition [5]: 69%
CC(NC(=O)C(=O)c1c[nH]c2ccc(Br)cc12)C(=O)O (configuration not stated),4.40,–
COc1ccc2[nH]cc(C(=O)C(=O)N[C@@H](C)C(=O)O)c2c1,4.66,–
CCOC(=O)[C@H](Cc1ccccc1)NC(=O)C(=O)c1c[nH]c2ccc(OC)cc12,–,inhibition [5]: 77%
